Assay results collected from several papers.
Lines come from different studies, so protocols differ.
MTNR1A: Melatonin receptor type 1A (MTNR1A, Homo sapiens, UniProt P48039)
FLT3: Receptor-type tyrosine-protein kinase FLT3 (FLT3, Homo sapiens, UniProt P36888)

For `CCc1ccc2scc(CCNC(C)=O)c2c1`, the EC50 was 0.012 µM (MTNR1A; β-arrestin recruitment, agonist).
`NC(=O)c1ccc(Nc2nccc(NC3CCCCC3)n2)cc1` gave an IC50 of 0.014 µM (FLT3; enzyme activity, inhibitor).
`COc1cc2c(CCNC(C)=O)c[nH]c2cc1I` has an EC50 of 0.01 µM (MTNR1A; GTPγS binding, agonist, radiometric; cell membranes).
For `COc1ccc(Br)c(CNc2cccnc2)c1`, the Ki was 0.347 µM (MTNR1A; cell-free assay).
`Cc1cnc(-c2ccc(-c3ccc(NC(=O)Nc4c(F)cc(F)cc4F)cc3F)c3c2C(=O)NC3)[nH]1` gave a Kd of 0.018 µM (Tyrosine-protein kinase receptor Tie-1 (TIE1, Homo sapiens, UniProt P35590); binding, competition with immobilised ligand).
`COc1ccc2ncn(CCNC(C)=O)c2c1` has an EC50 of 1.12 µM (MTNR1A; cAMP, agonist, TR-FRET).
For `COc1ccc(CN(C)C(=O)c2cc(F)c[nH]2)cc1O`, the EC50 was 0.0211 µM (MTNR1A; cAMP, agonist, luciferase).
`Cc1cc(Nc2cc3ncccc3c(N[C@@H]3C[C@H]4CC[C@@H](C3)N4CCC#N)n2)n[nH]1` gave a Kd of 0.04 µM (FLT3; binding, competition with immobilised ligand).
`c1ccc(-c2cccc(Nc3nccc(NC4CCCCC4)n3)c2)nc1` gave an IC50 of 1.71 µM (FLT3; enzyme activity, inhibitor).
`Cc1cc2nc3c(=O)[nH]c(=O)nc-3n(C[C@H](O)[C@H](O)[C@H](O)COP(=O)(O)OP(=O)(O)OC[C@H]3O[C@@H](n4cnc5c(N)ncnc54)[C@H](O)[C@@H]3O)c2cc1C` has a Kd of 0.03 µM (Annexin A7 (Homo sapiens, UniProt P20073); binding; lysate).
`COC(=O)c1ccc(CSc2nnc(C3CC3)[nH]2)cc1` gave an EC50 of 0.777 µM (MTNR1A; cAMP, agonist, luciferase).
`CC(C)Nc1ccnc(Nc2cccc(-c3cnccn3)c2)n1` gave an IC50 of 0.011 µM (FLT3; enzyme activity, inhibitor).
